Source: ChEMBL document CHEMBL2311339, “Identification of GZD824 as an orally bioavailable inhibitor that targets phosphorylated and nonphosphorylated breakpoint cluster region-Abelson (Bcr-Abl) kinase and overcomes clinically acquired mutation-induced resistance against imatinib” (J Med Chem, 2013)
Active and inactive are the calls of the source. The rule behind the calls is not given here.

How the values were obtained:
[1] = Antitumor activity against mouse BA/F3 cells expressing BCR-ABL T315I mutant allografted in SCID mouse assessed as increase in median survival at 20 mg/kg/day, po qd for 10 days; type: functional, BaF3
Summary of the method: (§1)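 Ba/F3 Bcr-Abl T315I cells stably carrying firefly luciferase, in saline, were injected i.v. into SCID nude mice (2 × 10^6 cells/0.1 mL). Imaging began 5−7 days later: i.p. D-luciferin, halothane anaesthesia, images after 5 min. Mice were randomised by signal and dosed by oral gavage once daily for 10 days (5, 10, 20 mg/kg/day; imatinib 100 mg/kg; vehicle). Luminescence was quantified; survival by Kaplan−Meier with log-rank test.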

[2] = Antitumor activity against mouse BA/F3 cells expressing BCR-ABL T315I mutant allografted in SCID mouse assessed as increase in median survival at 5 mg/kg/day, po qd for 10 days; type: functional, BaF3; summary of the method: as §1
[3] = tested on: BaF3; assay: Antitumor activity against mouse BA/F3 cells expressing wild type BCR-ABL allografted in SCID mouse assessed as inhibition of tumor growth at 1 mg/kg/day, po qd for 14 days; type: functional, organism-based
Summary of the method: (§2)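 Ba/F3 cells stably expressing Bcr-Abl (wild type or mutant) were grown in RPMI 1640 with 10% FBS and no IL-3, then suspended in saline (2.5 × 10^7 cells/mL) and given as 0.2 mL s.c. in the right flank. Groups were randomised at 100−200 mm3. Once-daily oral gavage for 14 days in DMSO/Cremophor/ethanol/saline vehicle; reference imatinib 50 or 100 mg/kg/day. Volume L × W²/2 every 2 days; n = 10; t test versus vehicle.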

[4] = tested on: BaF3; assay: Antitumor activity against mouse BA/F3 cells expressing wild type BCR-ABL allografted in SCID mouse assessed as inhibition of tumor growth at 50 to 100 mg/kg/day, po qd for 14 days; type: functional, organism-based; summary of the method: as §2
[5] = tested on: BaF3; assay: Antitumor activity against mouse BA/F3 cells expressing BCR-ABL T315I mutant allografted in po dosed SCID mouse assessed as inhibition of tumor growth administered qd for 14 days; type: functional, organism-based; summary of the method: as §2
[6] = tested on: K562; assay: Antitumor activity against human K562 cells xenografted in mouse assessed as decrease in tumor recurrence at 5 to 10 mg/kg, po qd for 20 days; type: functional, organism-based
[7] = tested on: K562; assay: Antitumor activity against human K562 cells xenografted in mouse assessed as reduction in tumor size at 2 to 10 mg/kg, po qd for 2 days; type: functional, organism-based
[8] = Plasma concentration in rat after 12 hrs; type: ADME
Summary of the method: (§3)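 Bismesylate salt given to rats as a single iv dose of 5 mg/kg or a single oral dose of 25 mg/kg. Plasma drug levels were followed over time to derive the PK parameters. The 12 h and 24 h plasma levels come from the oral 25 mg/kg dose.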

[9] = Plasma concentration in rat after 24 hrs; type: ADME; summary of the method: as §3
[10] = Volume of distribution at steady state in rat at 5 mg/kg, iv; type: ADME, organism-based; parameters: dose 5 mg/kg, route intravenous; conditions: in vivo, read-out: Vdss
Summary of the method: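 Test compound given to rats as its bismesylate salt in a single dose, 5 mg/kg iv or 25 mg/kg by mouth. Plasma drug levels were monitored after dosing, and PK parameters including Vss were reported per route.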

[11] = Clearance in rat at 5 mg/kg, iv; type: ADME, organism-based; parameters: dose 5 mg/kg, route intravenous; conditions: in vivo; summary of the method: as §3
[12] = AUC (0 to t) in rat at 5 mg/kg, iv; type: ADME, organism-based; parameters: dose 5 mg/kg, route intravenous; conditions: plasma; summary of the method: as §3
[13] = Apparent permeability from basolateral to apical side in human Caco2 cells by LC-MS/MS analysis; type: ADME, cell-based; conditions: Caco-2
[14] = Apparent permeability from apical to basolateral side in human Caco2 cells by LC-MS/MS analysis; type: ADME, cell-based; conditions: Caco-2
[15] = target: Cytochrome P450 2E1 (Homo sapiens, UniProt P05181); assay: Inhibition of human recombinant CYP2E1 at 30 uM after 30 mins; type: ADME; conditions: recombinant enzyme, 0.5 h
[16] = target: Cytochrome P450 3A4 (Homo sapiens, UniProt P08684); assay: Inhibition of human recombinant CYP3A4 at 30 uM after 30 mins; type: ADME; conditions: recombinant enzyme, 0.5 h
[17] = tested on: U-937; assay: Cytotoxicity against human U937 cells […] assessed as growth inhibition after 72 hrs by CCK-8 assay; type: functional, cell-based; conditions: U-937, 72 h
Summary of the method: (§4)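 Log-phase human leukemia cells were seeded at about 3000 cells/well and treated 24 h later for 72 h. CCK-8 was then incubated with the cells for 3 h and read as OD450 − OD650. Viability was normalized to vehicle wells and cell-free blanks, and IC50 taken as the mean of three experiments.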

[18] = Cytotoxicity against human SUP-B15 cells expressing BCR-ABL assessed as growth inhibition after 72 hrs by CCK-8 assay; type: functional, cell-based; conditions: SUP-B15, 72 h; summary of the method: as §4
[19] = Cytotoxicity against human KU812 cells expressing BCR-ABL assessed as growth inhibition after 72 hrs by CCK-8 assay; type: functional, cell-based; conditions: KU812, 72 h; summary of the method: as §4
[20] = Cytotoxicity against mouse BA/F3 cells expressing BCR-ABL F486S mutant assessed as growth inhibition after 72 hrs by CCK-8 assay; conditions: BaF3, 72 h
[21] = Cytotoxicity against mouse BA/F3 cells expressing BCR-ABL E355G mutant assessed as growth inhibition after 72 hrs by CCK-8 assay; conditions: BaF3, 72 h
[22] = Cytotoxicity against mouse BA/F3 cells expressing BCR-ABL M351T mutant assessed as growth inhibition after 72 hrs by CCK-8 assay; conditions: BaF3, 72 h
[23] = target: Platelet-derived growth factor receptor beta (Homo sapiens) (UniProt P09619); assay: Binding affinity to PDGFRbeta (unknown origin) at 10 nM after 2 hrs by FRET assay
[24] = target: Serine/threonine-protein kinase B-raf (Homo sapiens) (UniProt P15056); assay: Binding affinity to BRAF (unknown origin) at 10 nM after 2 hrs by FRET assay
[25] = target: Epithelial discoidin domain-containing receptor 1 (Homo sapiens) (UniProt Q08345); assay: Binding affinity to DDR1 (unknown origin) at 10 nM after 2 hrs by FRET assay
[26] = target: Fibroblast growth factor receptor (Homo sapiens) (UniProt P22607+P11362+P22455+P21802); assay: Binding affinity to FGFR (unknown origin) at 10 nM after 2 hrs by FRET assay; type: protein assay
[27] = target: Tyrosine-protein kinase ABL1 (Homo sapiens, UniProt P00519, M351T); assay: Binding affinity to phosphorylated ABL1 M351T mutant (unknown origin) after 1 hr
[28] = target: Tyrosine-protein kinase ABL1 (Homo sapiens, UniProt P00519, H396P); assay: Binding affinity to non phosphorylated ABL1 H396P mutant (unknown origin) after 1 hr
[29] = target: Tyrosine-protein kinase ABL1 (Homo sapiens, UniProt P00519, F317I); assay: Binding affinity to non phosphorylated ABL1 F317I mutant (unknown origin) after 1 hr
[30] = target: T1, Tyrosine-protein kinase ABL1 (Homo sapiens, UniProt P00519, Q252H); assay: Binding affinity to non phosphorylated ABL1 Q252H mutant (unknown origin) after 1 hr
[31] = target: T1, Tyrosine-protein kinase ABL1; type: cell-based
[32] = cells; conditions: Mus musculus, BaF3, 72 h

Serine/threonine-protein kinase B-raf (Homo sapiens), sequence (P15056 whole entry, the tested form may be a part): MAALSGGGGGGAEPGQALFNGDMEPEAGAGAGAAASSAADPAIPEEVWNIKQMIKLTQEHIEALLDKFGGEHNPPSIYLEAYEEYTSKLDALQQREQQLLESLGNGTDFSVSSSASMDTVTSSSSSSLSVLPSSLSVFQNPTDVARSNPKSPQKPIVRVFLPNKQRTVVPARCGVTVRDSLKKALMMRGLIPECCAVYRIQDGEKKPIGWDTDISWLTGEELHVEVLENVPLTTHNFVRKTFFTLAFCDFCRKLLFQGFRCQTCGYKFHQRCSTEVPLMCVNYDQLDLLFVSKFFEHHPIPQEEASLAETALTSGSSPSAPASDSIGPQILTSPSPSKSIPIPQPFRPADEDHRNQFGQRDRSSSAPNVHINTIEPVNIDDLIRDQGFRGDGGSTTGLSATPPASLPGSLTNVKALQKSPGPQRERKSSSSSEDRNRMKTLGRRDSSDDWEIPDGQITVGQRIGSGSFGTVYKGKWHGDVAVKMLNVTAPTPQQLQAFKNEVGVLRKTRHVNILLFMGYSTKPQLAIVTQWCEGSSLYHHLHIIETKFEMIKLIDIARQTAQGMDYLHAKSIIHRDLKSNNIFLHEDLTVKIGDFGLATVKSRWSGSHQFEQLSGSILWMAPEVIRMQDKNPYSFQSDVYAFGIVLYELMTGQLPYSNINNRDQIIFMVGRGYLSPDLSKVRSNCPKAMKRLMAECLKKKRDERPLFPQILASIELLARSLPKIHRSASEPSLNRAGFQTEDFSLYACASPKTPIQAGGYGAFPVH
Cytochrome P450 2E1, sequence (P05181 whole entry): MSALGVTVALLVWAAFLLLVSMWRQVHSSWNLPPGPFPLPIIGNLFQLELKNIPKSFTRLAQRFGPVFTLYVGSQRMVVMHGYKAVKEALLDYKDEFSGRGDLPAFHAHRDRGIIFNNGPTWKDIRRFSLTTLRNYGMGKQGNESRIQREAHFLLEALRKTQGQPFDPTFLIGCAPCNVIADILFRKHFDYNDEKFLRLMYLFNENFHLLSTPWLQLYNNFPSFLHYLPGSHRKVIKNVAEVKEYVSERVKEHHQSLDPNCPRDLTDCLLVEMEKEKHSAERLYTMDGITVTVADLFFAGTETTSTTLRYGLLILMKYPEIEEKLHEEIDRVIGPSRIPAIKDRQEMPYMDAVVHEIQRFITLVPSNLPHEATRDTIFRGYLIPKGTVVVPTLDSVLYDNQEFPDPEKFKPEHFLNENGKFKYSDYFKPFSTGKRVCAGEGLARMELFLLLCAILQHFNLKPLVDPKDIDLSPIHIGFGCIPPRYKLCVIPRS
Platelet-derived growth factor receptor beta (Homo sapiens), sequence (P09619 whole entry): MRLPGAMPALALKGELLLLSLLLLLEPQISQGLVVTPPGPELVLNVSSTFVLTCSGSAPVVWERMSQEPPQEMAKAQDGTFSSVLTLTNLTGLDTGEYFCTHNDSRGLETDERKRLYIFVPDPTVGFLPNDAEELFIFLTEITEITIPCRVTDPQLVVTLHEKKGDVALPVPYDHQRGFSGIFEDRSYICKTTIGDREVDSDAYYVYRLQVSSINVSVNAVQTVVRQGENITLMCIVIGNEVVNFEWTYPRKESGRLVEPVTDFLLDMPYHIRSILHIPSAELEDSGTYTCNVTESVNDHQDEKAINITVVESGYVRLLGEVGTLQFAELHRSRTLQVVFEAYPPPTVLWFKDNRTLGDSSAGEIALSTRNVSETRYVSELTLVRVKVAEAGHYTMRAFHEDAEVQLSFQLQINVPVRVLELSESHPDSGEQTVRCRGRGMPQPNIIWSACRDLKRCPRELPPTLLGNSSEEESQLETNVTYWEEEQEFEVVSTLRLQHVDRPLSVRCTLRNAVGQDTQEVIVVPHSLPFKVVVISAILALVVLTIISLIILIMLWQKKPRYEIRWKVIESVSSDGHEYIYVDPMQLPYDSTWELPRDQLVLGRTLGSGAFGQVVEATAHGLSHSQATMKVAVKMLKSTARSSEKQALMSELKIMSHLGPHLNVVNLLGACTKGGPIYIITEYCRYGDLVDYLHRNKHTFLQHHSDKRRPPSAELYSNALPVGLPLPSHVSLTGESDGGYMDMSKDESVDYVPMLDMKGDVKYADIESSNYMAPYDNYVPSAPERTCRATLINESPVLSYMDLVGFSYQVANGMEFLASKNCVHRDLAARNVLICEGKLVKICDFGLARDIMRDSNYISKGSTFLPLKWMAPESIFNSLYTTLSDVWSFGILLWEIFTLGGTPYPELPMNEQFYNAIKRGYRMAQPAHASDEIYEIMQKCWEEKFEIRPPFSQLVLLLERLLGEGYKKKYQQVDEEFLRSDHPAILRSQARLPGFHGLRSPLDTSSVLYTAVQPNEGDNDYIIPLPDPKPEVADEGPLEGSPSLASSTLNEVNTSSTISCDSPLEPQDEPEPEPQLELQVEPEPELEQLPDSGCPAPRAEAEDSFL
Cytochrome P450 3A4, sequence (P08684 whole entry): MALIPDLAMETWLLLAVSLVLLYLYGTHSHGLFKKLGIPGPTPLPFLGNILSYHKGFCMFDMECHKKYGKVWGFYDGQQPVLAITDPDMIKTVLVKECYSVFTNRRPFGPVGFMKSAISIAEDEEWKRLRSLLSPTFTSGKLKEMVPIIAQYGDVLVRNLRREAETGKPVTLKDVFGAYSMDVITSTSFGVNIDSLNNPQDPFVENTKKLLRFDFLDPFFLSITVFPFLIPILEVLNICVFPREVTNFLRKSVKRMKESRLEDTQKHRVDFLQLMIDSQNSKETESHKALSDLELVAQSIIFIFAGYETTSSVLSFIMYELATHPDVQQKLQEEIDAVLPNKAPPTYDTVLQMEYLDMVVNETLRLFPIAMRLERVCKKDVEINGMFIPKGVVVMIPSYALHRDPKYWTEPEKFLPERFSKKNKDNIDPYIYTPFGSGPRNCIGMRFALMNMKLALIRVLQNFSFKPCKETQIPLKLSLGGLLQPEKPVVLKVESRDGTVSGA
Epithelial discoidin domain-containing receptor 1 (Homo sapiens), sequence (Q08345 whole entry, the tested form may be a part): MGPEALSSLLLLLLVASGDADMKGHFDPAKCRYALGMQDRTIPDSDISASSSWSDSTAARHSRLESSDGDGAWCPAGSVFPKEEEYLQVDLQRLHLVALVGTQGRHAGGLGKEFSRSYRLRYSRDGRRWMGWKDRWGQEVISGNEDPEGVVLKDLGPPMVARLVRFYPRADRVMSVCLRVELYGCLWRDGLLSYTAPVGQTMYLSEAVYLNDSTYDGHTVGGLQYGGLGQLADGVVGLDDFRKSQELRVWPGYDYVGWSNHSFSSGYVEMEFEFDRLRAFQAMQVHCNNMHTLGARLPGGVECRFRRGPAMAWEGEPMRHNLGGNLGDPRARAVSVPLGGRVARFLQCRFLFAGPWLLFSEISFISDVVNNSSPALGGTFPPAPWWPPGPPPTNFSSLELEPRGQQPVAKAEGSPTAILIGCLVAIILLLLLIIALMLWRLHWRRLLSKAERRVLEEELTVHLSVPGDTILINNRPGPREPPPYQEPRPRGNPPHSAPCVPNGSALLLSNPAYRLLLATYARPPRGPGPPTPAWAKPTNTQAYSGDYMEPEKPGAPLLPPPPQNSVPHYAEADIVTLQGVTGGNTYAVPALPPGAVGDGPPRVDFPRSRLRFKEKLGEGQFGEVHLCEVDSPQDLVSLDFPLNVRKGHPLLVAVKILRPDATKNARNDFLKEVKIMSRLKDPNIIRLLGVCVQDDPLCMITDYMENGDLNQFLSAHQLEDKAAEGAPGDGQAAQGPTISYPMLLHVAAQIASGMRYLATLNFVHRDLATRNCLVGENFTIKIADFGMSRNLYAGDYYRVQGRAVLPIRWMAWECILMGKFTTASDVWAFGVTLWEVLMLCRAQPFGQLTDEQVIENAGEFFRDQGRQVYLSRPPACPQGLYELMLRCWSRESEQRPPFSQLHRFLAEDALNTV

SMILES: Cc1ccc(C(=O)Nc2ccc(CN3CCN(C)CC3)c(C(F)(F)F)c2)cc1C#Cc1cnc2[nH]ncc2c1 [OLVEREMBATINIB]
- Survival [1]: 31.9 days
- Survival [2]: 23.7 days
- TGI [3]: Active
- TGI [4]: Dose-dependent effect
- TGI [5]: Active
- Activity [6]: Active
- Activity [7]: Active
- concentration at 12 h [8]: 270 nM
- concentration at 24 h [9]: 169 nM
- Vd [10]: 13.7 L/kg
- clearance [11]: 28.3 mL/min/kg
- AUC(0-t) [12]: 2740 ng·h/mL
- Papp B→A [13]: 0.28 ×10⁻⁶ cm/s
- Papp A→B [14]: 0.32 ×10⁻⁶ cm/s
- inhibition (INH) [15]: Not Active
- inhibition (INH) [16]: Not Active
- IC50 [17]: 390 nM
- IC50 [18]: 2.5 nM
- IC50 [19]: 0.13 nM
- IC50 [20]: 1 nM
- IC50 [21]: 2.6 nM
- IC50 [22]: 0.2 nM
- Activity [23]: inactive
- Activity [24]: inactive
- Activity [25]: inactive
- Activity [26]: inactive
- Kd [27]: 0.23 nM
- Kd [28]: 0.18 nM
- Kd [29]: 1.8 nM
- Kd [30]: 0.46 nM
- IC50 [31]: 0.15 nM
- IC50 [32]: 7.1 nM
